According to PMC4972181 (Journal of medicinal chemistry, 2015):
Where two headings read alike, the source gives them in different places.

Experiments:
[1] = tested on: INSR minigene exon 11 splicing in HeLa cells expressing CUG960; type: cell-based, human; conditions: for INSR mis-splicing rescue (in words): HeLa cells, CUG960 + INSR minigene
[2] = tested on: TNNT2 minigene exon 5 splicing in HeLa cells expressing CUG960; assay: HeLa cell DM1 splicing assay, TNNT2 minigene co-transfected with CUG960; type: cell-based, human
[3] = tested on: INSR minigene exon 11 splicing in HeLa cells without CUG960; assay: Control splicing experiment, INSR minigene in the absence of transfected CUG960; type: cell-based, human; conditions: 80 μM; untreated range ~70% to ~80 %
[4] = tested on: CUG: MBNL nuclear foci in HeLa cells transfected with CUG960; assay: Fluorescent microscopy of CUG RNA nuclear foci and MBNL1 localization; type: cell-based, human; conditions: for Effect on ribonuclear foci (in words): 50 μM pentamidine or 80 μM compound 13
[5] = tested on: Atp2a1 exon 22 splicing; assay: HSALR DM1 mouse model, Atp2a1 splicing in quadriceps muscle; type: in vivo; conditions: HSALR mice, wild type 100 ± 0.2 %, HSALR 28 ± 2 %
Method in brief: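 Homozygous, gender-matched HSALR transgenic mice aged 10–14 wks received the test compound in 5% glucose solution by daily intraperitoneal injection for 7 d. Controls received 5% glucose injections. Mice were killed 1 d after the last dose and quadriceps was taken. RNA was reverse transcribed, PCR-amplified and run on agarose gels read by fluorimager. Inclusion was scored per individual mouse.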

[6] = Toxicity observed in treated HSALR mice; type: in vivo, mouse; conditions: 10 and 20 mg/kg daily i.p. for 7 d
[7] = Flow cytometry cell viability assay with propidium iodide in the DM1 cell model; conditions: human, HeLa cells, DM1 cell model (transfected)
[8] = in vitro; conditions: human

Question: With `N=C(N)c1ccc(OCCCOc2ccccc2)cc1` [Compound 2a] as the molecule, how does the “INSR mis-splicing rescue (in words)” value [1] read?
Answer: Its value is “dose-dependent rescue of mis-splicing through 60 μM”.

Question: Which “INSR mis-splicing rescue (in words)” value [1] does the source give for `N=C(N)c1ccc(OCCCCc2ccccc2)cc1` [Compound 2b] here?
Answer: The value was “little rescue was observed by 20 μM”.

Question: For `N=C(N)c1cccc(OCCCCCCCOc2cccc(C(=N)N)c2)c1` [Compound 4], which “Toxicity observed in the cell splicing assay (in words)” value [1] is on record?
Answer: The value was “very toxic over the range tested”.

Question: And the “INSR mis-splicing rescue (in words)” value [1]?
Answer: Its value is “almost complete dose-dependent mis-splicing rescue at 25 μM”.

Question: Which results are given for `N=C(N)c1ccc(-c2ccc(-c3ccc(C(=N)N)cc3)o2)cc1` [Compound 13, furamidine]?
Answer: Toxicity observed in the cell splicing assay (in words) ([1]; HeLa DM1 cell model, qualitative): non-toxic over the range of rescue; Concentration by which full TNNT2 mis-splicing reversal was achieved [2]: ≤ 80 µM; INSR exon 11 inclusion in the absence of CUG960 [3]: 81± 4%; Effect on ribonuclear foci (in words) [4]: significant reduction of ribonuclear foci; Reduction of nuclear foci per cell ([4]; 80 μM, vs transfected controls, n = 121, p < 0.05): 89%; Atp2a1 exon 22 inclusion ([5]; 10 mg/kg daily i.p. 7 days): 64 ± 4%; Atp2a1 exon 22 inclusion ([5]; 20 mg/kg daily i.p. 7 days): 83 ± 4%; Toxicity in mice (in words) [6]: No toxicity was observed over the concentration range tested

Question: With `N=C(N)c1ccc(OCCCCCCCOc2ccc(C(=N)N)cc2)cc1` [Heptamidine, heptamidine] as the molecule, how does the IC50 at 18 h [7] read?
Answer: The IC50 at 18 h was 15 ± 0.46 µM.

Question: For `N=C(N)c1ccc(OCCCCCOc2ccc(C(=N)N)cc2)cc1` [Pentamidine, pentamidine, reference compound], which “Effect on ribonuclear foci (in words)” value [4] is on record?
Answer: The value was “significant reduction of ribonuclear foci”.

Question: What about the IC50 at 18 h [8] of the same molecule?
Answer: Its IC50 at 18 h is 64 ± 12 µM.
